Source: PubChem BioAssay (Broad Institute)
PvdQ acylase = P. aeruginosa PvdQ acylase inhibition; purified PvdQ acylase, fluorescence plate reader; inhibition, % at 10 µM; actives 0.063% (n = 340,000); AID 488965; in the data active = inhibition above about 30%, passing the limit was not always enough;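 note: 0% = vehicle neutral wells and 100% = reference inhibitor wells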
CAL PDZ FP-1 = blocks peptide binding to human CAL PDZ domain. inhibition, % at 20 µM. actives 0.02% (n = 330,000). purified CAL PDZ, TMR-peptide fluorescence polarization, 1 h. AID 504414;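 active = highest replicate inhibition of at least 40%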;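 note: plate controls were DMSO neutral control wells for no effect and unlabeled competitor peptide control wells for full effect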
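Material: tagged CAL PDZ domain; buffer or medium: 25 mM sodium phosphate pH 7.4, 150 mM NaCl, TCEP, IgG, Thesit; compound dosing: single point, 20 µM; schedule: 1 h incubation at room temperature before polarization reading; measured by: FP readout, S and P plane fluorescence; read-out basis: percent inhibition from loss of millipolarization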
miR122 inh = miR-122 inhibition in Huh7 cells. Huh7 miR-122 Renilla luciferase sensor, 48 h; neutral wells = 0, positive control = 100. activation (reporter increase), % at 12.5 µM. actives 0.3% (n = 340,000);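 active = mean replicate activation score at least 90 and every replicate individually at or above 90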;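 note: higher luciferase means less miR-122 activity so hits act as miR-122 inhibitors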
CAL PDZ FP-2 = blocks peptide binding to the human CAL PDZ domain; purified CAL PDZ, TMR-peptide fluorescence polarization, 1 h; inhibition, % at 24.9 µM; actives 0.92% (n = 300,000); AID 602252;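 active = mean inhibition of at least 30% with at least half of replicates also reaching 30%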;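 note: 0% = DMSO neutral control and 100% = excess unlabeled competitor peptide PRC23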
* hit, by the source's call; . = not tested or not shown; + = active, no number; ! = not confirmed by another sample; [ ] = another dose, or the depositor's remark. The list is not random: actives were taken first. Their share in the collection is about 0.95%.

SMILES	PvdQ acylase	CAL PDZ FP-1	miR122 inh	CAL PDZ FP-2
Cc1ccc(NC(=O)CSc2nnc(CSc3nc(C)cc(C)n3)n2Cc2ccco2)c(C)c1	-4	-1	22	0
N#CC1C(=O)NC(c2ccccc2)=CC1c1ccccc1 (stereo not given)	-20	-2	6	110*
O=C(O)C1CCCN1c1nc(-c2ccc(Cl)c(Cl)c2)cc(C(F)(F)F)n1 (stereo not given)	-16	-2	-2	91*
Cc1ccc(C(C)C)cc1OCCn1cncn1	-14	.	-2	66*
CO[C@@H]1CN(C)C(=O)c2ccc(NC(=O)C3CCCCC3)cc2OC[C@H](C)N(C(=O)c2ccccc2)C[C@H]1C	.	.	-1[16.7 µM]	.
COc1ccc(-n2nc3c(c2NC(=O)c2ccco2)CS(=O)(=O)C3)cc1	-14	-1	-3	76*
CN(Cc1ccccc1)C(=O)COC(=O)c1cc([N+](=O)[O-])ccc1N1CCOCC1	-9	-1	-12	.
COc1cccc(C(=O)Nc2ccc(C(=O)O)cc2)c1	5	-1	113*	0
O=C(CSc1nc2ccccc2[nH]1)NCc1ccco1	18	-3	-1	-1
CC(C)(C)NC(=O)c1cc(Cl)ccc1[N+](=O)[O-]	36*	0	.	-3
Cc1ccc2ncccc2c1	2	0	-3	-6
O=C(Nc1ccc(Cl)cc1)c1ccc(Br)cc1F	-10	-1	.	-9
CCc1nnc(NC(=O)c2cc(C)nc3ccccc23)s1	-11	-1	7	65*
COc1ccc(NC2CCCN(C(=O)c3csc(C(C)C)n3)C2)cc1OC (stereo not given)	-12	0	-1	7
CC(C)(C)C(=O)Nc1nc(NC(=O)C(C)(C)C)nc(-c2ccccc2Cl)n1	-6	0	-5	-2
C[C@H]1CN([C@@H](C)CO)S(=O)(=O)c2ccc(Br)cc2O[C@H]1CN(C)S(=O)(=O)c1ccccc1F	.	.	179*![16.7 µM]	.
Cc1ccc(S(=O)(=O)Nc2ccc3c(c2)C(=O)N([C@@H](C)CO)C[C@@H](C)[C@H](CN(C)CC2CCCCC2)OCCCC[C@@H](C)O3)cc1	.	.	-8[16.7 µM]	.
COCCSc1nnc(NC(=O)Cc2ccc(OC)c(OC)c2)s1	-3	-23	.	1
Cc1ccc(Cn2c(=O)c3cccnc3n(CC(=O)Nc3cccc(C(F)(F)F)c3)c2=O)cc1	6	-1	.	-2
Cc1cc(C)n(CC(=O)c2cccc([N+](=O)[O-])c2)n1	-21	-1	-7	36*
O=S(=O)(c1ccccc1)n1ccc2ccccc21	-11	1	4	47*
CN(C)S(=O)(=O)c1ccc(=S)[nH]c1	3	1	.	0
COCCn1c(C)cc(C2=NNC(=Nc3ccc(OC)cc3)SC2)c1C	-7	0	-8	-6
CCOCCCNC(=O)CN1C(=O)/C(=C/c2ccccc2C)Sc2ccccc21	-4	-1	4	31*
CCOC(=O)C1=C(C)NC2=C(C(=O)CC(c3cccs3)C2)C1c1cccs1 (stereo not given)	0	-1	95*	.
SMILES	PvdQ acylase	CAL PDZ FP-1	miR122 inh	CAL PDZ FP-2
CCCCNC(=O)N(O)C1N(/N=C/c2ccccc2F)C(=S)SC1(C)C (stereo not given)	-1	-2	116*	-2
C/C(=N\Nc1ccccc1[N+](=O)[O-])c1ccc(N2CCOCC2)cc1	-13	-1	.	4
O=C(OCCCOC(=O)c1ccc([N+](=O)[O-])o1)c1ccc([N+](=O)[O-])o1	-15	-3	-6	0
O=C(Nc1cccc(Cl)c1)N1CCN(C/C=C/c2ccccc2)CC1	-9	-2	.	48*
N#CC(OC(=O)c1ccccc1)c1cccc([N+](=O)[O-])c1 (stereo not given)	72*	-1	.	-2
CCOC(=O)c1ccc(-n2c(C)nc3c(cnn3-c3ccc(Cl)cc3)c2=O)cc1	6	1	2	-4
O=C(NC(=S)Nc1ccc(S(=O)(=O)NC2CCCCC2)cc1)c1cccs1	-8	-1	396*	-6
Cc1ccc(S(=O)(=O)Nc2ccc3c(c2)C(=O)N([C@@H](C)CO)C[C@@H](C)[C@H](CN(C)C(=O)C2CCCCC2)OCCCC[C@H](C)O3)cc1	.	.	-4[16.7 µM]	.
COc1cc(/C=N/NC(=O)CSc2ccccn2)ccc1O	-8	-1	.	44*
COc1ccccc1NC(=O)c1ccccc1S(=O)(=O)c1ccc([N+](=O)[O-])cc1	-6	0	-2	72*
O=S(=O)(c1ccccc1)N1CCN(C2CCCCCCC2)CC1	-14	-4	1	-3
CC(=O)Nc1ccc(CN2CCc3c([nH]c4ccccc34)C2C(C)(C)C)cc1 (stereo not given)	-12	0	.	-1
O=C(c1cccc(C(F)(F)F)c1)C1CCCN(C(=O)CCn2cnnn2)C1 (stereo not given)	-12	-5	3	52*
COc1ccc(/C=N/N2CCN(Cc3ccc(C)cc3)CC2)cc1Br	-14	7	-4	72*
CCOc1cc(S(=O)(=O)Nc2cc(C)cc(C)c2)ccc1Cl	-1	0	118*	.
COc1ccc(NC2CCCN(C(=O)CCOc3ccccc3)C2)cc1 (stereo not given)	2	-1	9	-5
Cc1ccccc1-n1nc2c(c1NC(=O)c1cc3ccccc3oc1=O)CS(=O)C2 (stereo not given)	-17	.	-2	97*
COc1ccc(NC(=O)c2cc(F)c(F)cc2Cl)cc1Cl	-7	-4	-6	-8
Cc1ccc(N2CC(C(=O)Nc3nccs3)CC2=O)cc1Cl (stereo not given)	-10	-3	96*	.
CCn1c(SCC(=O)Nc2ccc(N3CCOCC3)cc2)nnc1-c1ccc(OC)cc1	-9	4	142*	.
Cc1cc(C(=O)NCC2COc3ccccc3O2)c2ccccc2n1 (stereo not given)	-20	-2	.	62*
O=[N+]([O-])c1cccc(CN2CCN(c3ncccn3)CC2)c1	-5	0	-7	.
O=C(COc1ccc(-c2ccccc2)cc1)N1CCN(S(=O)(=O)Cc2ccccc2)CC1	15	-2	99*	-1
Cc1cc(N2CCCC2=O)cc(C)c1S(=O)(=O)NCCOc1ccc(C(C)(C)C)cc1	-6	-2	12	-1
Cn1nnnc1SCC(=O)Nc1nn(-c2ccccc2)nc1C(N)=O	-6	0	-8	55*
SMILES	PvdQ acylase	CAL PDZ FP-1	miR122 inh	CAL PDZ FP-2
Cc1ccc(S(=O)(=O)N2CCOCC2)cc1NC(=O)COC(=O)c1ccc(OCc2c(C)noc2C)cc1	-5	-1	-2	4
O=C(CSc1nc2ncccc2[nH]1)NCc1ccco1	-16	-1	-1	59*
CCOc1ccccc1NC(=O)Cn1nnc(C(=O)NCc2ccco2)c1N	7	-2	136*	7
Cc1cc(S(=O)(=O)NCCCn2ccnc2)c(C)cc1Cl	7	-2	.	-13
COC(=O)c1sccc1NC(=S)N1CCN(C)CC1	-7	0	.	+
O=C(/C=C/c1ccco1)NC(=S)Nc1cccc(-c2nc3ccccc3o2)c1	-1	-1	130*	-9
CN1C(=O)c2cc(NC(=O)Cc3cccs3)ccc2OC[C@@H]2O[C@H](CC(=O)NCC3CCCCC3)CC[C@@H]21	.	.	154*[16.7 µM]	.
CCN1/C(=C/C=C/c2sc3ccccc3[n+]2CC)Sc2ccccc21	10	-37	-23	-114
